This excerpt belongs to a sample that is enriched for hits.
XBP1 UPR activ = adaptive UPR (XBP1) activation; CHO-XBP1 luciferase reporter, IRE1-XBP1 UPR activation, luminescence; percent of tunicamycin response, DMSO as zero; activation, % at 20 µM; 0.33% of 330,000 active; AID 463104;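 active = versus positive control, 20 µM dose yields 30% or more activation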;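 also: 100% = tunicamycin at 10 µg/mL and 0% = DMSO only wells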
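Material: CHO-XBP1 cells stably carrying IRE1-XBP1-driven luciferase reporter / Amount: 1000 cells per well / Compound: 20 µM, 1% DMSO / Times: 6 h treatment, 37 °C / Detection: luciferase luminescence / Measure: % activation of reporter signal versus tunicamycin and DMSO controls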
TLR9-MyD88 block = TLR9-MyD88 interaction inhibition | Q9NR96+Q99836 | CHO BLA complementation TLR9-MyD88, CCF4 FRET ratio | inhibition, % at 4.98 µM | 0.21% of 340,000 active | AID 504734;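 active = inhibition above the mean over all tested compounds plus 3 SD, cut at about 21% in these data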;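 also: 0% = DMSO only wells and 100% = clavulanate BLA inhibitor control wells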
CHOP inhibitor = CHOP inhibition in unfolded protein response; CHO-K1 CHOP-promoter luciferase, tunicamycin-induced, 15-18 h; inhibition, % at 10 µM; 3.8% of 220,000 active; AID 2732;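 active = compounds that reduced the stress-induced luciferase reporter signal by more than about 70% of percent inhibition, limit read from the data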;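 also: 0% = tunicamycin plus vehicle and 100% = wells without tunicamycin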
UPR CHOP act = apoptotic UPR (CHOP) activation | AID 449763 | CHO-CHOP luciferase reporter, luminescence; percent of tunicamycin response over DMSO baseline | activation, % at 10 µM | 0.34% of 330,000 active;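 active = at 10 µM dose, activation of 40% or more, normalized to positive control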;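 also: 100% = tunicamycin at 10 µg/mL and 0% = DMSO alone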
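Material: CHO-CHOP cells, stable luciferase reporter of PERK-eIF2a-CHOP signalling; quantity: 500 reporter cells seeded per well; buffer or medium: F12 medium containing 10% fetal bovine serum; compound: one dose, 10 µM in 0.5% DMSO; incubation: 6 h compound treatment, 37 °C; measured by: Steady-Glo luciferase luminescence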
TLR4-MyD88 BLA = blocks binding of human TLR4 to MyD88; HeLa CL3-4 TLR4/MyD88 BLA complementation, FRET ratio; O00206+Q99836; inhibition, % at 8.4 µM; 0.18% of 200,000 active; in the data active = inhibition above about 25%;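 also: 0% = vehicle and 100% = reference inhibitor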
Target sequence (O00206 whole entry, looked up): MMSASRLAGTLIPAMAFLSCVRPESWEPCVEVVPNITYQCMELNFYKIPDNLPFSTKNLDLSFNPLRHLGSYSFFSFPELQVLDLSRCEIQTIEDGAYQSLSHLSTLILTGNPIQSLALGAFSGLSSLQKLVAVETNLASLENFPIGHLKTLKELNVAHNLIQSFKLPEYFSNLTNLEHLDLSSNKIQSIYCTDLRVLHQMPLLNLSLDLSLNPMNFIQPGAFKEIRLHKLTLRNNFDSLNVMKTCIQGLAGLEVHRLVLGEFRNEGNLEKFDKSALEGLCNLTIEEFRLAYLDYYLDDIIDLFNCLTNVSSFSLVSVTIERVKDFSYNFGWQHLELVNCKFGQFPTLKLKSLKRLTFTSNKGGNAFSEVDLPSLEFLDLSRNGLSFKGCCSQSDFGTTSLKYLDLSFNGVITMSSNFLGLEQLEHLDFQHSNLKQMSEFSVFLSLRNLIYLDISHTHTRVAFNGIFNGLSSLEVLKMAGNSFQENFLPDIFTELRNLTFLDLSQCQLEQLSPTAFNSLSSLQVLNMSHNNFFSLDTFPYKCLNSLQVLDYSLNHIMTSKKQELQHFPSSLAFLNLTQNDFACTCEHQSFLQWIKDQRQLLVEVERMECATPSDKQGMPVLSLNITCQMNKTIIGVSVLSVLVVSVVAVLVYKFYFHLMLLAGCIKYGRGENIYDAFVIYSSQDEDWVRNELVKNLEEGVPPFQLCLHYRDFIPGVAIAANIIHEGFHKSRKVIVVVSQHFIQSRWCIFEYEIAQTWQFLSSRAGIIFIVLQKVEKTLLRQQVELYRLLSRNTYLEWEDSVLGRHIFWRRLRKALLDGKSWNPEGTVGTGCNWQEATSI
Target sequence (Q99836 whole entry, looked up): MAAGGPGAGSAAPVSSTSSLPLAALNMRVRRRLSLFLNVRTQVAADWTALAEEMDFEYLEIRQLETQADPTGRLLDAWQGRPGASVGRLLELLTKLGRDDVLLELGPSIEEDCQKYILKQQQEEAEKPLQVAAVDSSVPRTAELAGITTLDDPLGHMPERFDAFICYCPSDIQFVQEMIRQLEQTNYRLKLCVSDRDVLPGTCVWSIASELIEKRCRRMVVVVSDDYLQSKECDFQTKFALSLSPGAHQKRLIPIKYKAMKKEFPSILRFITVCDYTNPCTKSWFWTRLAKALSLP
NOD2-RIPK2 inh = inhibitors of human NOD2-RIPK2 interaction; O43353; CHO BLA complementation NOD2-RIPK2, CCF4 ratio; inhibition, % at 4.98 µM; 0.38% of 360,000 active; in the data active = inhibition above about 21%;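 also: 0% = vehicle only and 100% = reference blocker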
TLR9-MyD88 conf = TLR9-MyD88 interaction inhibition, confirmation; shares compounds with TLR9-MyD88 block; CHO TLR9/MyD88 BLA complementation, CCF4 FRET ratio; inhibition, % at 4.98 µM; 51% of 680 active; AID 540250;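 active = mean inhibition across three repeats above about 21% taken from the earlier screen, limit read from the data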;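 also: blue over green emission ratio reports constitutive TLR9 MyD88 association via BLA complementation; 0% = DMSO vehicle wells and 100% = clavulanate BLA inhibitor wells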
BLA counter-1 = non-selective beta-lactamase inhibitors in TLR9-MyD88 counter-screen. 7% of 680 active. CHO-BLA cells, CCF4 FRET ratio, BLA reporter. shares compounds with TLR9-MyD88 block. inhibition, % at 4.98 µM;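 active = mean inhibition above a 50% cutoff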;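 also: counterscreen of TLR9-MyD88 hits on CMV-driven BLA in CHO-K1 cells; 0% = DMSO alone and 100% = clavulanate blocking BLA; higher means less blue over green ratio so more BLA blockade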
TLR9 CHO cytotox = CHO cell toxicity counter-screen for TLR9-MyD88 inhibitors | shares compounds with TLR9-MyD88 block | TLR9-MyD88 CHO cells cytotoxicity, luminescence | inhibition, % at 4.98 µM | 39% of 680 active | AID 588336; in the data active = inhibition above about 11%
NOD2 RIPK2 conf = confirmation of human NOD2-RIPK2 interaction inhibitors; shares compounds with NOD2-RIPK2 inh; CHO cells, NOD2-RIPK2 BLA complementation, CCF4 FRET; inhibition, % at 4.98 µM; 70% of 1,200 active;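 active = mean inhibition across replicates above a set limit taken from the earlier primary screen, cut at about 21% in these data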;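 also: 0% = DMSO-only wells and the high end = clavulanate BLA-blocked wells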
BLA counter-2 = hits BLA reporter in NOD2-RIPK2 inhibitor counterscreen. CHO BLA reporter, CCF4 FRET ratio. 57% of 1,200 active. shares compounds with NOD2-RIPK2 inh. inhibition, % at 4.98 µM. AID 624371;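 active = mean inhibition above the low-control mean inhibition plus three low-control SD, cut at about 11% in these data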;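 also: 0% = DMSO only wells and 100% = clavulanate high control wells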
Starred values were filed as active, the others as inactive.

What do the screens show for `CN(C)CCCN(C(=O)CCOc1ccccc1)c1nc2c(F)cccc2s1`?
TLR9-MyD88 block: 21.8*; CHOP inhibitor: 19.3; TLR4-MyD88 BLA: 18.7; NOD2-RIPK2 inh: 48.2*; TLR9-MyD88 conf: 3.1; BLA counter-1: 2.7; TLR9 CHO cytotox: 67.5*; NOD2 RIPK2 conf: 27.3*; BLA counter-2: -0.5

Results for O=C(COC(=O)CNC(=O)c1sc2ccccc2c1Cl)Nc1c(Cl)cc(Cl)cc1Cl ?
XBP1 UPR activ: 0.9; TLR9-MyD88 block: -11.8; CHOP inhibitor: 1.9; UPR CHOP act: 4.0; TLR4-MyD88 BLA: -3.8; NOD2-RIPK2 inh: -0.1

What do the screens show for `CCC1CCCCN1S(=O)(=O)c1ccc(NC(=O)c2nc(S(C)(=O)=O)ncc2Cl)cc1` (centres undefined)?
XBP1 UPR activ: -8.5; TLR9-MyD88 block: 52.7*; UPR CHOP act: -11.2; NOD2-RIPK2 inh: 96.3*; TLR9-MyD88 conf: 47.1*; BLA counter-1: 31.0; TLR9 CHO cytotox: 98.4*; NOD2 RIPK2 conf: 94.4*; BLA counter-2: 48.5*

Results for COc1ccc(C2C=C(c3ccccc3)Nc3ncnn32)cc1 (centres undefined) ?
XBP1 UPR activ: 0.1; TLR9-MyD88 block: 38.7*; CHOP inhibitor: 3.9; UPR CHOP act: 4.6; TLR4-MyD88 BLA: 14.0; NOD2-RIPK2 inh: 46.0*; TLR9-MyD88 conf: 4.2; BLA counter-1: 7.9; TLR9 CHO cytotox: -0.9; NOD2 RIPK2 conf: -2.8; BLA counter-2: -4.3

Results for O=C(O)CCC(=O)Nc1ccc(/C=C/C(=O)C2CC2)cc1 ?
XBP1 UPR activ: -0.9; TLR9-MyD88 block: -5.0; CHOP inhibitor: 30.4; UPR CHOP act: -0.8; TLR4-MyD88 BLA: 7.4; NOD2-RIPK2 inh: 3.3

How did Nc1cccc2c1C(=O)N(C(=O)c1cccc(S(=O)(=O)N3CCCC3)c1)C2=O do in these assays?
XBP1 UPR activ: -2.0; TLR9-MyD88 block: 22.6*; CHOP inhibitor: 29.5; UPR CHOP act: -3.0; TLR4-MyD88 BLA: 18.8; NOD2-RIPK2 inh: 22.0*; TLR9-MyD88 conf: 12.8; BLA counter-1: 15.6; TLR9 CHO cytotox: -3.7; NOD2 RIPK2 conf: 28.0*; BLA counter-2: 34.8*

How did NS(=O)(=O)c1ccc(CCNC(=O)c2ccc(C#CC3(O)CCCCC3)cc2)cc1 do in these assays?
XBP1 UPR activ: -2.5; TLR9-MyD88 block: 5.5; CHOP inhibitor: 65.6; UPR CHOP act: -1.7; TLR4-MyD88 BLA: -13.6; NOD2-RIPK2 inh: 0.4

Results for CN1C2CCC1CC(NC(=O)c1nn(C)c3ccccc13)C2 (centres undefined) ?
CHOP inhibitor: 45.7

How did Cc1nnc(SCc2cc(=O)[nH]c(N3CCCCC3)n2)s1 do in these assays?
XBP1 UPR activ: -1.6; TLR9-MyD88 block: -5.7; UPR CHOP act: -1.3; TLR4-MyD88 BLA: 6.1; NOD2-RIPK2 inh: 0.7

How did CCS(=O)(=O)c1ncc(Cl)c(C(=O)Nc2ccc(C)cc2)n1 do in these assays?
XBP1 UPR activ: -10.3; TLR9-MyD88 block: 45.0*; UPR CHOP act: 11.9; NOD2-RIPK2 inh: 61.3*; TLR9-MyD88 conf: 42.5*; BLA counter-1: 35.8; TLR9 CHO cytotox: 95.0*; NOD2 RIPK2 conf: 64.7*; BLA counter-2: 37.8*

How did Nc1cccc2c1C(=O)N(CCOc1ccccc1F)C2=O do in these assays?
XBP1 UPR activ: -4.3; TLR9-MyD88 block: 27.0*; UPR CHOP act: -1.6; NOD2-RIPK2 inh: 32.6*; TLR9-MyD88 conf: 16.8; BLA counter-1: 21.6; TLR9 CHO cytotox: -3.5; NOD2 RIPK2 conf: 37.5*; BLA counter-2: 48.5*

How did CCOC(=O)c1sc(Nc2ccc(F)cc2)nc1C do in these assays?
XBP1 UPR activ: 5.4; TLR9-MyD88 block: 7.3; CHOP inhibitor: -29.3; UPR CHOP act: 2.9; TLR4-MyD88 BLA: 3.8; NOD2-RIPK2 inh: -1.5

What do the screens show for `CCn1c(=O)c(C(=O)Nc2ncccc2O)c(O)c2ccccc21`?
XBP1 UPR activ: -4.1; TLR9-MyD88 block: -1.2; UPR CHOP act: 2.7; NOD2-RIPK2 inh: -5.5

What do the screens show for `C[C@@H](Oc1ccc(Oc2cnc3ccc(Cl)cc3n2)cc1)C(=O)O`?
CHOP inhibitor: -5.4

How did O=C(NCCN1C(=O)S/C(=C\c2ccc(Cl)c([N+](=O)[O-])c2)C1=O)C1=COCCO1 do in these assays?
XBP1 UPR activ: -4.9; TLR9-MyD88 block: 24.1*; UPR CHOP act: 10.3; NOD2-RIPK2 inh: 39.1*; TLR9-MyD88 conf: 11.3; BLA counter-1: 2.3; TLR9 CHO cytotox: 4.6; NOD2 RIPK2 conf: 63.5*; BLA counter-2: -1.9

How did CCc1cccc2cc3c(N)c(C(=O)Nc4ccc(S(=O)(=O)N5CCCC5)cc4)sc3nc12 do in these assays?
TLR9-MyD88 block: 29.7*; CHOP inhibitor: 34.6; TLR4-MyD88 BLA: 7.7; NOD2-RIPK2 inh: 32.9*; TLR9-MyD88 conf: 20.1; BLA counter-1: 20.9; TLR9 CHO cytotox: 29.3*; NOD2 RIPK2 conf: 42.2*; BLA counter-2: 50.8*

Results for COc1ccc2ccccc2c1/C=N/NC(=O)c1sc(N)c(C#N)c1C ?
TLR9-MyD88 block: 21.3*; CHOP inhibitor: 14.0; TLR4-MyD88 BLA: -3.7; NOD2-RIPK2 inh: 21.6*; TLR9-MyD88 conf: 7.9; BLA counter-1: 0.4; TLR9 CHO cytotox: 4.9; NOD2 RIPK2 conf: 2.9; BLA counter-2: 4.5

What do the screens show for `CCc1nc2c(OCCOc3ccc(F)cc3)cccn2c1N(C)C(=O)c1ccco1`?
NOD2-RIPK2 inh: -8.0

What do the screens show for `CN(C)c1ccc(/C=C/c2nc3ccccc3c(=O)n2-c2ccc(C(=O)O)cc2)cc1`?
XBP1 UPR activ: -0.1; TLR9-MyD88 block: 39.8*; UPR CHOP act: 1.2; NOD2-RIPK2 inh: 34.3*; TLR9-MyD88 conf: 25.5*; BLA counter-1: 27.0; TLR9 CHO cytotox: 1.1; NOD2 RIPK2 conf: 60.0*; BLA counter-2: 65.4*

What do the screens show for `CCn1cc(C(=O)O)c(=O)c2cc(F)c(N3CCNC(C)C3)c(F)c21` (centres undefined)?
CHOP inhibitor: -11.2

Assay outcomes as filed in PubChem BioAssay.
